Where “and” joins values, the source holds several entries; their conditions need not be identical. Identical values can stand only once. Entries after “also recorded” stand apart in the source; their conditions may differ.
What was measured:
[1] = Single-dose; type: in vivo, human; conditions: for CL: single oral dose 1 mg trandolapril, mean
[2] = tested on: CES1 G143E; conditions: cells transfected with the variant; cited from earlier work
[3] = Stability of QC samples in human plasma; type: physicochemical; conditions: autosampler 4°C for 48 h or 3 successive freeze (−20°C) and thaw cycles
How it was run: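 Plasma QC samples held both analytes at 30, 300 and 1000 pg/ml, five replicates each. They were extracted by solid phase with deuterated internal standards and quantified by LC-MS/MS. Processed samples were tested after 48 h in the autosampler at 4°C, and QC samples after three freeze (−20°C)/thaw cycles, following FDA bioanalytical validation guidance.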

[4] = tested on: healthy volunteers; assay: Single-dose; type: in vivo, human
How it was run: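 Healthy non-smoking volunteers (8 CES1 G143E heterozygotes, 11 noncarriers) fasted overnight, then took a single 1 mg oral test compound dose with 240 ml water and fasted until 4 h post-dose. The maximal post-dose reduction was taken; mean ± SD.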

[5] = tested on: ACE; conditions: cited from earlier work
[6] = cited from earlier work
[7] = G/E, individual subjects (n=8), single oral dose 1 mg
[8] = G/G, individual subjects (n=11), single oral dose 1 mg
[9] = Mean ± SD (G/E), n=8, single oral dose 1 mg
[10] = Mean ± SD (G/G), n=11, single oral dose 1 mg

CCOC(=O)[C@H](CCc1ccccc1)N[C@@H](C)C(=O)N1[C@H](C(=O)O)C[C@H]2CCCC[C@@H]21 [Trandolapril]
CL ([1]; CES1 143G/E (n=8)): 1027.58 L/h
CL ([1]; CES1 143G/G (n=11)): 893.90 L/h
catalytic activity of CES1 G143E on trandolapril activation [2]: abolished; also recorded: completely impaired
stability of processed and QC samples [3]: stable
DBP Max reduction [4, 7]: 10 and 11 and 3 and 15 and 21 and 6 and 13
Heart rate Max reduction [4, 7]: 20 and 11 and 17 and 7 and 3 and 4 and 18
SBP Max reduction [4, 7]: 11 and 12 and 6 and 5 and 4 and 33
DBP Max reduction [4, 8]: 19 and 23 and 8 and 30 and 5 and 14 and 7 and 15 and 13
Heart rate Max reduction [4, 8]: 3 and −1 and 6 and 24 and 4 and −3 and 7 and 10 and 30 and 9
SBP Max reduction [4, 8]: 32 and 23 and 10 and 16 and 12 and 7 and 5 and 11
DBP Max reduction [4, 9]: 12 ± 6
Heart rate Max reduction [4, 9]: 12 ± 7
SBP Max reduction [4, 9]: 11 ± 9
DBP Max reduction [4, 10]: 15 ± 7
Heart rate Max reduction [4, 10]: 9 ± 10
SBP Max reduction [4, 10]: 14 ± 8
average maximum reduction of SBP in carriers less than in noncarriers ([4]; abstract, not statistically significant): ~ 22%
changes in heart rate after trandolapril administration ([4]; noncarrier and carrier group): no significant changes
time of maximal reduction of SBP and DBP after dosing ([4]; noncarrier group, single oral dose 1 mg): 6 to 8 h
maximum reduction of DBP in carrier group as percent of noncarrier group ([4]; p = 0.26, not statistically significant): 80.0%
maximum reduction of SBP in carrier group as percent of noncarrier group ([4]; p = 0.54, not statistically significant): 78.6%

C[C@H](N[C@@H](CCc1ccccc1)C(=O)O)C(=O)N1[C@H](C(=O)O)C[C@H]2CCCC[C@@H]21 [Trandolaprilat, trandolaprilat]
decrease of Cmax in G143E carriers relative to noncarriers ([1]; 1 mg oral trandolapril, p = 0.17, not statistically significant): 20%
decrease of AUC0–72 h in G143E carriers relative to noncarriers ([1]; 1 mg oral trandolapril, p = 0.33, not statistically significant): 15%
CL ([1]; CES1 143G/E (n=8)): 9.96 L/h
CL ([1]; CES1 143G/G (n=11)): 12.20 L/h
Tmax ([1]; human, plasma, po, 1 mg): 6.7 h
stability of processed and QC samples [3]: stable
potency at inhibiting ACE relative to parent compound trandolapril [5]: approximately eight times more potent

CCOC(=O)[C@H](CCc1ccccc1)N[C@@H](C)C(=O)N1CCC[C@H]1C(=O)O [enalapril]
difference of PK parameters between G143E carriers and controls ([6]; Danish volunteers, 6 carriers and 16 noncarriers): no significant difference

C[C@H](N[C@@H](CCc1ccccc1)C(=O)O)C(=O)N1CCC[C@H]1C(=O)O [enalaprilat]
decrease of AUC0‐∞ in G143E carriers ([6]; Finnish subjects, carriers = 10, noncarriers = 12, p = 0.049): 20%

COC(=O)C(c1ccccc1)C1CCCCN1 (centres unmarked) [methylphenidate]
mean AUC0‐∞ higher in G143E carriers than in controls ([6]; Danish volunteers, 6 carriers and 16 noncarriers, p < 0.0001): 152.4%

CCOC(=O)[C@H](CCc1ccccc1)N[C@@H](C)C(=O)N1Cc2ccccc2C[C@H]1C(=O)O [quinapril]
impact of G143E on PKs ([6]; Finnish subjects, carriers = 10, noncarriers = 12): no significant impact

From PMC8301577 (Clinical and Translational Science, 2021)
